# Source: ChEMBL document CHEMBL5724801, “EUbOPEN Chemogenomics Library - Multiplex” (2024)
# “And” between values parts separate entries of the source, which are not always exact repeats. Identical values can stand only once.
# Legend:
# Fibroblast = assay: Multiplex assay against human fibroblast; assay type: toxicity, cell-based
# Outline: (§1)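 Values for tubulin, mitochondrial-mass and membrane-permeability phenotypes are per cents of cells with healthy nuclei. These cells were identified by CellPathfinder machine-learning gating of live cells that had been stained at seeding with Hoechst33342, BioTracker Green Microtubule Cytoskeleton Dye, MitoTracker Red and Annexin V Alexa Fluor 680 and imaged on a CQ1 microscope at 37°C and 5% CO2 after compound addition. The gating first set Hoechst high-intensity objects apart from normal cells, then split normal cells into healthy, pyknosed or fragmented nuclei, and pyknosed cells into mitotic or apoptotic.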
# HEK-293T = assay: Multiplex assay against HEK293T; assay type: toxicity, cell-based; conditions: human; outline: as §1
# [1] = 24 h, 10 µM, compound concentration 10 uM
# [2] = 48 h, 1 µM, compound concentration 1 uM
# [3] = 48 h, 10 µM, compound concentration 10 uM
# [4] = 12 h, 1 µM, compound concentration 1 uM
# [5] = 12 h, 10 µM, compound concentration 10 uM
# [6] = 24 h, 1 µM, compound concentration 1 uM
compound,measurement,setting,value
CC(C)(O)C(=O)N1CCN(c2ccc(C(F)(F)F)c(C3=C(c4c[nH]c5ccccc45)C(=O)NC3=O)c2)CC1,Population Fragmented Nuclei (%),Fibroblast; [1],24% and 27%
same,Population Healthy Nuclei (%),Fibroblast; [1],40% and 33%
same,Population Hoechst High Intensity Objects (%),Fibroblast; [1],7% and 3%
same,Population Membrane Permeable-Phenotype (%),Fibroblast; [1],2% and 6%
same,Population Mitochondria Different-Phenotype (%),Fibroblast; [1],30% and 20%
same,Population Mitotic Cells (%),Fibroblast; [1],73% and 63%
same,Population Normal (%),Fibroblast; [1],92% and 96%
same,Population Pyknosed Nuclei (%),Fibroblast; [1],34% and 39%
same,Population Tubulin-Different-Phenotype (%),Fibroblast; [1],79% and 90%
same,Total Cell Count,Fibroblast; [1],131 and 138
same,Population Apoptotic (%),Fibroblast; [2],64% and 41%
same,Population Fragmented Nuclei (%),Fibroblast; [2],21% and 33%
same,Population Healthy Nuclei (%),Fibroblast; [2],61% and 37%
same,Population Hoechst High Intensity Objects (%),Fibroblast; [2],5% and 7%
same,Population Membrane Permeable-Phenotype (%),Fibroblast; [2],0% and 1%
same,Population Mitochondria Different-Phenotype (%),Fibroblast; [2],12% and 15%
same,Population Mitotic Cells (%),Fibroblast; [2],36% and 58%
same,Population Normal (%),Fibroblast; [2],94% and 92%
same,Population Pyknosed Nuclei (%),Fibroblast; [2],17% and 28%
same,Population Tubulin-Different-Phenotype (%),Fibroblast; [2],38% and 67%
same,Total Cell Count,Fibroblast; [2],155 and 165
same,Population Apoptotic (%),Fibroblast; [3],54%
same,Population Fragmented Nuclei (%),Fibroblast; [3],33% and 35%
same,Population Healthy Nuclei (%),Fibroblast; [3],27% and 25%
same,Population Hoechst High Intensity Objects (%),Fibroblast; [3],12% and 6%
same,Population Membrane Permeable-Phenotype (%),Fibroblast; [3],0% and 10%
same,Population Mitochondria Different-Phenotype (%),Fibroblast; [3],53% and 30%
same,Population Mitotic Cells (%),Fibroblast; [3],45%
same,Population Normal (%),Fibroblast; [3],87% and 93%
same,Population Pyknosed Nuclei (%),Fibroblast; [3],38% and 40%
same,Population Tubulin-Different-Phenotype (%),Fibroblast; [3],93% and 83%
same,Total Cell Count,Fibroblast; [3],123 and 129
same,Population Apoptotic (%),HEK-293T; [4],33% and 46%
same,Population Fragmented Nuclei (%),HEK-293T; [4],4% and 5%
same,Population Healthy Nuclei (%),HEK-293T; [4],78% and 76%
same,Population Hoechst High Intensity Objects (%),HEK-293T; [4],8% and 7%
same,Population Membrane Permeable-Phenotype (%),HEK-293T; [4],0%
same,Population Mitochondria Different-Phenotype (%),HEK-293T; [4],43% and 58%
same,Population Mitotic Cells (%),HEK-293T; [4],66% and 53%
same,Population Normal (%),HEK-293T; [4],91% and 92%
same,Population Pyknosed Nuclei (%),HEK-293T; [4],16% and 17%
same,Population Tubulin-Different-Phenotype (%),HEK-293T; [4],28% and 30%
same,Total Cell Count,HEK-293T; [4],381 and 293
same,Population Apoptotic (%),HEK-293T; [5],51% and 72%
same,Population Fragmented Nuclei (%),HEK-293T; [5],4% and 3%
same,Population Healthy Nuclei (%),HEK-293T; [5],74% and 75%
same,Population Hoechst High Intensity Objects (%),HEK-293T; [5],10% and 7%
same,Population Membrane Permeable-Phenotype (%),HEK-293T; [5],0%
same,Population Mitochondria Different-Phenotype (%),HEK-293T; [5],61% and 90%
same,Population Mitotic Cells (%),HEK-293T; [5],48% and 27%
same,Population Normal (%),HEK-293T; [5],89% and 92%
same,Population Pyknosed Nuclei (%),HEK-293T; [5],20% and 21%
same,Population Tubulin-Different-Phenotype (%),HEK-293T; [5],62% and 63%
same,Total Cell Count,HEK-293T; [5],338 and 203
same,Population Apoptotic (%),HEK-293T; [6],33% and 29%
same,Population Fragmented Nuclei (%),HEK-293T; [6],8% and 5%
same,Population Healthy Nuclei (%),HEK-293T; [6],74% and 79%
same,Population Hoechst High Intensity Objects (%),HEK-293T; [6],5%
same,Population Membrane Permeable-Phenotype (%),HEK-293T; [6],0%
same,Population Mitochondria Different-Phenotype (%),HEK-293T; [6],32% and 48%
same,Population Mitotic Cells (%),HEK-293T; [6],66% and 70%
same,Population Normal (%),HEK-293T; [6],94%
same,Population Pyknosed Nuclei (%),HEK-293T; [6],17% and 14%
same,Population Tubulin-Different-Phenotype (%),HEK-293T; [6],19%
same,Total Cell Count,HEK-293T; [6],469 and 335
same,Population Apoptotic (%),HEK-293T; [1],45% and 66%
same,Population Fragmented Nuclei (%),HEK-293T; [1],6% and 2%
same,Population Healthy Nuclei (%),HEK-293T; [1],71%
same,Population Hoechst High Intensity Objects (%),HEK-293T; [1],4% and 7%
same,Population Membrane Permeable-Phenotype (%),HEK-293T; [1],1% and 0%
same,Population Mitochondria Different-Phenotype (%),HEK-293T; [1],48% and 84%
same,Population Mitotic Cells (%),HEK-293T; [1],54% and 34%
same,Population Normal (%),HEK-293T; [1],95% and 92%
same,Population Pyknosed Nuclei (%),HEK-293T; [1],22% and 25%
same,Population Tubulin-Different-Phenotype (%),HEK-293T; [1],43% and 60%
same,Total Cell Count,HEK-293T; [1],387 and 212
same,Population Apoptotic (%),HEK-293T; [2],25% and 27%
same,Population Fragmented Nuclei (%),HEK-293T; [2],9% and 10%
same,Population Healthy Nuclei (%),HEK-293T; [2],79%
same,Population Hoechst High Intensity Objects (%),HEK-293T; [2],2% and 5%
same,Population Membrane Permeable-Phenotype (%),HEK-293T; [2],0%
same,Population Mitochondria Different-Phenotype (%),HEK-293T; [2],21% and 29%
same,Population Mitotic Cells (%),HEK-293T; [2],74% and 72%
same,Population Normal (%),HEK-293T; [2],97% and 94%
same,Population Pyknosed Nuclei (%),HEK-293T; [2],10%
same,Population Tubulin-Different-Phenotype (%),HEK-293T; [2],14% and 15%
same,Total Cell Count,HEK-293T; [2],780 and 571
same,Population Apoptotic (%),HEK-293T; [3],54% and 78%
same,Population Fragmented Nuclei (%),HEK-293T; [3],8% and 9%
same,Population Healthy Nuclei (%),HEK-293T; [3],71%
same,Population Hoechst High Intensity Objects (%),HEK-293T; [3],8%
same,Population Membrane Permeable-Phenotype (%),HEK-293T; [3],0%
same,Population Mitochondria Different-Phenotype (%),HEK-293T; [3],53% and 71%
same,Population Mitotic Cells (%),HEK-293T; [3],45% and 21%
same,Population Normal (%),HEK-293T; [3],91%
same,Population Pyknosed Nuclei (%),HEK-293T; [3],19%
same,Population Tubulin-Different-Phenotype (%),HEK-293T; [3],25% and 40%
same,Total Cell Count,HEK-293T; [3],467 and 227
